Publication PMC10438863 (Journal of Enzyme Inhibition and Medicinal Chemistry, 2023)

Columns and labels:
[1] = test system: K562 cell line; experiment: CCK-8 antiproliferative assay, K562; assay type: cell-based; conditions: for IC50 / inhibition at 0.1 µM / inhibition at 1 µM: Homo sapiens, K562, 72 h; for IC50: read-out: IC50 (µM) K562; for inhibition at 0.1 µM / inhibition at 1 µM: read-out: Inhibition rate (%); for fold decrease in antiproliferative activities of K562 cell lines: relative to 12d
In short: (§1)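 Cells were grown in RPMI-1640 with 10% FBS at 37 °C in 5% CO2. About 3.5 × 10^3 cells/well were seeded, grown 24 h, then given test compound at several concentrations for 72 h in triplicate wells. CCK-8 was added for 2–3 h and OD read at 450 nm to give inhibition rate or IC50. K562 screen: mean of ≥2 independent experiments. Five-line panel: mean ± SD of three.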

[2] = test system: A549; experiment: CCK-8 antiproliferative assay, A549; assay type: cell-based; conditions: Homo sapiens, A549, 72 h, read-out: IC50 (µM) A549
In short: as §1

[3] = test system: Hela; experiment: CCK-8 antiproliferative assay, Hela; assay type: cell-based; conditions: Homo sapiens, HeLa, 72 h, read-out: IC50 (µM) Hela
In short: as §1

[4] = test system: H22; experiment: CCK-8 antiproliferative assay, H22; assay type: cell-based, mouse; conditions: Mus musculus, H22, 72 h, read-out: IC50 (µM) H22
In short: as §1

[5] = test system: normal cell line HFL-1; experiment: CCK-8 assay, normal cell line HFL-1; assay type: cell-based; conditions: Homo sapiens, HFL1, 72 h, read-out: IC50 (µM) HFL-1
In short: as §1

[6] = test system: colchicine binding site on tubulin; experiment: [3H]-colchicine competition scintillation proximity assay; conditions: tubulin 1 µM, [3H]-colchicine 5 µM
In short: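 Competition scintillation proximity assay. Test compound was added to buffer (80 mM PIPES pH 6.8, 1 mM EGTA, 1 mM MgCl2, 10% glycerol, 1 mM GTP) containing tubulin 1 µM, then [3H]-colchicine 5 µM. After 2 h incubation, streptavidin-labelled SPA beads were added and radioactivity counted. Percent inhibition of colchicine binding was reported as mean ± SD of three independent experiments.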

[7] = test system: H22 allograft; experiment: H22 allograft mice model, in vivo antitumor effect; conditions: 20 mg/kg i.v. once a day, three weeks, by tumour weight
In short: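 H22 cells in log phase (1 × 10^7 cells/mL, 0.1 ml) were injected s.c. into the right flank. Tumour size and body weight were recorded every two days. Mice were sacrificed at about 21 days. TGI (%) = (1 − Wt/Wc) × 100, using mean tumour weights.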

SMILES	inhibition at 0.1 µM [1] [%]	inhibition at 1 µM [1] [%]	also measured
COc1ccc(/C=C\c2cc(OC)c(OC)c(OC)c2)cc1O [CA-4, Combretastatin A-4, reference compound]	88.3	92	IC50 [1]: 0.004 ± 0.001 µM; IC50 [2]: 0.032 ± 0.005 µM; IC50 [3]: 0.026 ± 0.006 µM; IC50 [4]: 0.01 ± 0.002 µM; IC50 [5]: 0.139 ± 0.017 µM; Inhibition (%) of colchicine binding ([6]; compound 1 µM): 78.55 ± 1.85%; Inhibition (%) of colchicine binding ([6]; compound 5 µM): 87.35 ± 1.37%; tumour growth inhibition (TGI) value [7]: 59.19%
COc1ccc(CC2Cc3cc(OC)c(OC)c(OC)c3C2)cc1 (stereo not drawn) [Compound 12a, 4,5,6-trimethoxy-2–(4-methoxybenzyl)-2,3-dihydro-1H-indene]	5.71	72.4	
COc1ccc(CC2Cc3cc(OC)c(OC)c(OC)c3C2)cc1OC (stereo not drawn) [Compound 12b, 2–(3,4-dimethoxybenzyl)-4,5,6-trimethoxy-2,3-dihydro-1H-indene]	5.8	15.2	
COc1cc(CC2Cc3cc(OC)c(OC)c(OC)c3C2)cc(OC)c1OC (stereo not drawn) [Compound 12c, 4,5,6-trimethoxy-2–(3,4,5-trimethoxybenzyl)-2,3-dihydro-1H-indene]	6.96	9.48	
COc1ccc(CC2Cc3cc(OC)c(OC)c(OC)c3C2)cc1F (stereo not drawn) [Compound 12e, 2–(3-fluoro-4-methoxybenzyl)-4,5,6-trimethoxy-2,3-dihydro-1H-indene]	10.2	67	
COc1cc2c(c(OC)c1OC)CC(Cc1ccc(C)c(F)c1)C2 (stereo not drawn) [Compound 12f, 2–(3-fluoro-4-methylbenzyl)-4,5,6-trimethoxy-2,3-dihydro-1H-indene]	6.65	72	
COc1cc2c(c(OC)c1OC)CC(Cc1ccc(F)c(F)c1)C2 (stereo not drawn) [Compound 12g, 2–(3,4-difluorobenzyl)-4,5,6-trimethoxy-2,3-dihydro-1H-indene]	4.71	7.74	
COc1cc2c(c(OC)c1OC)CC(Cc1ccc(N)c(C)c1)C2 (stereo not drawn) [Compound 12h, 2-methyl-4-((4,5,6-trimethoxy-2,3-dihydro-1H-inden-2-yl)methyl)aniline]	2.25	79.8	
COc1cc2c(c(OC)c1OC)CC(Cc1ccc(C)c(C)c1)C2 (stereo not drawn) [Compound 12i, 2–(3,4-dimethylbenzyl)-4,5,6-trimethoxy-2,3-dihydro-1H-indene]	3	66	
COc1ccc(CC2Cc3cc(OC)c(OC)c(OC)c3C2)cc1N (stereo not drawn) [Compound 12j, 2-methoxy-5-((4,5,6-trimethoxy-2,3-dihydro-1H-inden-2-yl)methyl)aniline]	68.7	86.6	IC50 [1]: 0.068 ± 0.006 µM; IC50 [2]: 0.212 ± 0.013 µM; IC50 [3]: 0.136 ± 0.011 µM; IC50 [4]: 0.093 ± 0.005 µM; IC50 [5]: 0.59 ± 0.062 µM
COc1ccc(CC2Cc3cc(OC)c(OC)c(OC)c3C2)cn1 (stereo not drawn) [Compound 12k, 2-methoxy-5-((4,5,6-trimethoxy-2,3-dihydro-1H-inden-2-yl)methyl)pyridine]	4.12	13.9	
COc1cc2c(c(OC)c1OC)CC(Cc1ccccc1)C2 (stereo not drawn) [Compound 12l, 2-benzyl-4,5,6-trimethoxy-2,3-dihydro-1H-indene]	1.03	7.29	
COc1cc2c(c(OC)c1OC)CC(Cc1ccc(O)cc1)C2 (stereo not drawn) [Compound 12m, 4-((4,5,6-trimethoxy-2,3-dihydro-1H-inden-2-yl)methyl)phenol]	2.9	16.4	
COc1cc2c(c(OC)c1OC)CC(Cc1ccc(N)cc1)C2 (stereo not drawn) [Compound 12n, 4-((4,5,6-trimethoxy-2,3-dihydro-1H-inden-2-yl)methyl)aniline]	5.81	78.8	
COc1cc2c(c(OC)c1OC)CC(Cc1ccc(N(C)C)cc1)C2 (stereo not drawn) [Compound 12o, N,N-dimethyl-4-((4,5,6-trimethoxy-2,3-dihydro-1H-inden-2-yl)methyl)aniline]	5.65	6.97	
COc1cc2c(c(OC)c1OC)CC(Cc1ccc(C(F)(F)F)cc1)C2 (stereo not drawn) [Compound 12p, 4,5,6-trimethoxy-2–(4-(trifluoromethyl)benzyl)-2,3-dihydro-1H-indene]	12.6	15.4	
COc1cc2c(c(OC)c1OC)CC(Cc1ccc3c(c1)CCO3)C2 (stereo not drawn) [Compound 12q, 5-((4,5,6-trimethoxy-2,3-dihydro-1H-inden-2-yl)methyl)-2,3-dihydrobenzofuran]	83.6	91.9	IC50 [1]: 0.079 ± 0.009 µM; IC50 [2]: 0.22 ± 0.015 µM; IC50 [3]: 0.183 ± 0.009 µM; IC50 [4]: 0.104 ± 0.004 µM; IC50 [5]: 0.398 ± 0.023 µM
COc1cc2c(c(OC)c1OC)CC(Cc1cccc3[nH]ccc13)C2 (stereo not drawn) [Compound 12s, 4-((4,5,6-trimethoxy-2,3-dihydro-1H-inden-2-yl)methyl)-1H-indole]	9.67	67.1	
COc1cc2c(c(OC)c1OC)CC(Cc1ccc3[nH]ccc3c1)C2 (stereo not drawn) [Compound 12t, 5-((4,5,6-trimethoxy-2,3-dihydro-1H-inden-2-yl)methyl)-1H-indole]	50.4	88.6	IC50 [1]: 0.176 ± 0.024 µM; IC50 [2]: 0.277 ± 0.029 µM; IC50 [3]: 0.284 ± 0.014 µM; IC50 [4]: 0.254 ± 0.02 µM; IC50 [5]: 0.552 ± 0.075 µM
COc1cc2c(c(OC)c1OC)CC(Cc1ccc3cc[nH]c3c1)C2 (stereo not drawn) [Compound 12u, 6-((4,5,6-trimethoxy-2,3-dihydro-1H-inden-2-yl)methyl)-1H-indole]	10.8	83.9	
COc1cc2c(c(OC)c1OC)CC(Cc1cccc3c1ccn3C)C2 (stereo not drawn) [Compound 12v, 1-methyl-4-((4,5,6-trimethoxy-2,3-dihydro-1H-inden-2-yl)methyl)-1H-indole]	5.02	28.5	
COc1cc2c(c(OC)c1OC)CC(Cc1ccc3c(ccn3C)c1)C2 (stereo not drawn) [Compound 12w, 1-methyl-5-((4,5,6-trimethoxy-2,3-dihydro-1H-inden-2-yl)methyl)-1H-indole]	10	85.8	
COc1cc2c(c(OC)c1OC)CC(Cc1ccc3ccn(C)c3c1)C2 (stereo not drawn) [Compound 12x, 1-methyl-6-((4,5,6-trimethoxy-2,3-dihydro-1H-inden-2-yl)methyl)-1H-indole]	12.5	74.9	
COc1ccc(CC2Cc3cc(OC)c(OC)cc3C2)cc1O [Compound 15a, 5-((5,6-dimethoxy-2,3-dihydro-1H-inden-2-yl)methyl)-2-methoxyphenol]	45.6	81.5	IC50 [1]: 0.192 ± 0.013 µM; fold decrease in antiproliferative activities of K562 cell lines [1]: about 7 fold; IC50 [2]: 0.753 ± 0.04 µM; IC50 [3]: 0.317 ± 0.027 µM; IC50 [4]: 0.307 ± 0.015 µM; IC50 [5]: 5 ± 0.306 µM
COc1ccc(CC2Cc3cc(O)c(OC)cc3C2)cc1O (stereo not drawn) [Compound 15b, 2–(3-hydroxy-4-methoxybenzyl)-6-methoxy-2,3-dihydro-1H-inden-5-ol]	31.4	89.2	IC50 [1]: 0.425 ± 0.027 µM; fold decrease in antiproliferative activities of K562 cell lines [1]: ~15 fold; IC50 [2]: 2.01 ± 0.117 µM; IC50 [3]: 3.17 ± 0.108 µM; IC50 [4]: 0.575 ± 0.041 µM; IC50 [5]: 11.3 ± 1.4 µM
COc1ccc(CC2Cc3c(cc(OC)c(OC)c3OC)O2)cc1O (stereo not drawn) [Compound 15c, 2-methoxy-5-((4,5,6-trimethoxy-2,3-dihydrobenzofuran-2-yl)methyl)phenol]	52.1	87.5	IC50 [1]: 0.1 ± 0.007 µM; IC50 [2]: 0.341 ± 0.064 µM; IC50 [3]: 0.309 ± 0.032 µM; IC50 [4]: 0.114 ± 0.023 µM; IC50 [5]: 3.58 ± 0.548 µM
COc1ccc(CC2Cc3cc(OC)c(OC)c(OC)c3C2=O)cc1O (stereo not drawn) [Compound 15d, 2–(3-hydroxy-4-methoxybenzyl)-5,6,7-trimethoxy-2,3-dihydro-1H-inden-1-one]	39	63	IC50 [1]: 0.774 ± 0.051 µM; IC50 [2]: 2.95 ± 0.154 µM; IC50 [3]: 3.41 ± 0.186 µM; IC50 [4]: 1.13 ± 0.058 µM; IC50 [5]: 6.96 ± 0.843 µM
